# From PubChem BioAssay
# A selection: hits, their analogues and other compounds. The true share with any hit is near 3.5%.
# MrgX1 PAM – allosterically activates human MrgX1 receptor signaling; Q96LB2; MrgX1-HEK293, Fluo-4 calcium flux, FDSS; active compounds read high; B-score at 10 µM; 0.63% of 310,000 active; AID 588675;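 active = plate-corrected calcium response at least 3 library SD above typical, normal starting fluorescence, not activating the receptor alone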;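 note: compound read alongside a low EC10 to EC30 dose of BAM8-22 agonist; peak minus trough fluorescence over baseline measured at the second addition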
# Target sequence (Q96LB2 whole entry, looked up): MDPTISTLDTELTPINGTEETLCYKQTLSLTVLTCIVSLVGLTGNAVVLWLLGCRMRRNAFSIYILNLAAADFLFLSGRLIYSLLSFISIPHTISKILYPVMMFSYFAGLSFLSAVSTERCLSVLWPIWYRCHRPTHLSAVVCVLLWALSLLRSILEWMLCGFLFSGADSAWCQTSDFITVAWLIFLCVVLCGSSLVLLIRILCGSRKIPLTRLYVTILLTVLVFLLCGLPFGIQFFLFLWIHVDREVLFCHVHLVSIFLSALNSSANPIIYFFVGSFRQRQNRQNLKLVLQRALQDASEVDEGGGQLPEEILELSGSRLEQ
# MrgX1 agonist – agonists of human MrgX1 receptor | AID 588627 | Q96LB2 | B-score at 10 µM | 0.44% of 310,000 active | MrgX1-HEK293 cells, Fluo-4 calcium fluorescence, agonist mode; active compounds read high;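 active = calcium response B-score plate-corrected fluorescence ratio at least 3 library SD, with starting fluorescence B-score inside 5 SD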
#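 Assay system: stable human MrgX1 HEK293 cell line. Quantity: 15,000 cells per well. Schedule: cells plated overnight, dye loaded 0.5 h 37 °C, 0.5 h room temperature. Detection: Fluo-4 NW calcium-flux fluorescence, kinetic read. Read-out basis: peak-minus-minimum fluorescence over baseline, converted to B scores. Control set: positive and negative control wells on each plate.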
# MrgX1 antagonist – blocks BAM8-22 activation of human MrgX1 receptor; Q96LB2; MRGX1-HEK293 calcium flux, Fluo-4, BAM8-22 antagonism; active compounds read low; B-score at 10 µM; 1.3% of 310,000 active;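 active = calcium-response B-score plate-corrected more than 3 library SD below zero, starting fluorescence within 5 deviations, no agonist response on first addition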;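 note: peak minus trough fluorescence over baseline after final BAM8-22 challenge near maximal dose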
# RGS4 act – potentiators or activators of RGS4 | HEK293 M3R/inducible RGS4, carbachol calcium flux Fluo4; active compounds read low | B-score at 10 µM | 0.92% of 310,000 active | AID 463111;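 active = B-score of the integrated calcium signal more than 4 SD below the library mean, with starting fluorescence not abnormally high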;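 note: negative B-score means reduced calcium response which marks RGS4 activation or potentiation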
#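 test system = M3R-expressing HEK293 line, RGS4 induced by doxycycline | probe or stimulus = carbachol at ECmax as muscarinic agonist stimulus | timing = dye loading 30 min 37 °C, buffer rest 30 min RT | signal = calcium dye Fluo4 fluorescence | evaluation = B score from integrated fluorescence ratio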
# RGS4 inh – inhibitors of human RGS4; P49798; HEK293 M3R/RGS4 inducible, Fluo-4 calcium flux; active compounds read high; triggered by carbachol at its EC20; B-score at 10 µM; 0.45% of 310,000 active; AID 463165;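 active = B-score, a plate-corrected calcium signal, over three deviations above library mean, with baseline fluorescence within five deviations of library mean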;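 note: RGS4 expression induced by doxycycline in cells with stable M3 receptor; B-score is computed from the integrated fluorescence ratio over baseline after carbachol; higher B-score means a larger calcium signal and so more RGS4 inhibition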
# Target sequence (P49798 whole entry, looked up): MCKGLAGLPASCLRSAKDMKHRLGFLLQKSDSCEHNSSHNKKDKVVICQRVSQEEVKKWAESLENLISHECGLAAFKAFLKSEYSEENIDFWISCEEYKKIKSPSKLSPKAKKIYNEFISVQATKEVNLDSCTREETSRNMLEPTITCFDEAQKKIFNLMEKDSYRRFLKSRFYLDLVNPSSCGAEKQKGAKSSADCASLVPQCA
# MrgX1 antag conf – human MrgX1 receptor antagonism, re-confirmation screen. MrgX1-HEK293, BAM8-22 calcium flux, Fluo-4; active compounds read low. AID 602420. shares compounds with MrgX1 antagonist. 19% of 2,300 active. remaining BAM8-22 calcium response % of control (active compounds read low), % at 10 µM;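 active = remaining agonist calcium response no higher than 100% minus 3 SD of agonist-only control wells, with starting fluorescence near control levels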;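 note: agonist BAM8-22 given at a near maximal EC90 to ECmax level; peak minus minimum fluorescence divided by baseline after agonist addition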
# HEK293 Ca flux – activity in parental HEK293 cells lacking MrgX1; shares compounds with MrgX1 antagonist; Fluo-4 calcium fluorescence, FDSS; fluorescence ratio F(max-min)/F0 at 10 µM; 2% of 4,000 active; AID 624111;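 active = duplicate-averaged calcium fluorescence ratio at least three times the standard deviation of buffer wells, a nonspecific response in parental cells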
# HEK293 Ca counter – counter-screen for MrgX1 allosteric activators: effect in parental HEK293 cells; shares compounds with MrgX1 antagonist; parental HEK293 calcium flux, Fluo-4 fluorescence ratio; active compounds read high; fluorescence ratio F(max-min)/F0 at 10 µM; 0.4% of 4,000 active;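 active = calcium fluorescence ratio, averaged over duplicates, at least 3 SD of the buffer-well ratio, meaning a nonspecific response in receptor-free cells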;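 note: untransfected parental HEK293 lacking MrgX1 used as counterscreen for MrgX1 allosteric activators; fluorescence change taken during the second addition on a kinetic imager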
# HEK293 Ca cntr2 – activity in parental HEK293 cells lacking MrgX1 receptor; shares compounds with MrgX1 antagonist; Fluo-4 calcium fluorescence (FDSS); active compounds read high; fluorescence ratio F(max-min)/F0 at 10 µM; 8.7% of 4,000 active; AID 624115;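 active = calcium fluorescence ratio at least three times the spread of buffer wells, meaning a non-specific response in parental cells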
# Hits are given with their value; n = inactive; x = not tested or not shown.
SMILES,MrgX1 PAM,MrgX1 agonist,MrgX1 antagonist,RGS4 act,RGS4 inh,MrgX1 antag conf,HEK293 Ca flux,HEK293 Ca counter,HEK293 Ca cntr2
Nc1c(C(=O)Nc2ccccc2F)sc2nc(-c3ccco3)ccc12,n,n,-5.3,n,n,78%,n,n,n
CN(C)S(=O)(=O)c1ccc(C(=O)NCCN2C(=O)S/C(=C\c3cccnc3)C2=O)cc1,n,n,n,n,n,x,x,x,x
Cc1cc(NC(=O)CSc2nnc(-c3ccco3)n2Cc2ccco2)no1,n,n,n,n,n,x,x,x,x
O=C(NC1CCCC1)c1ccc2c(c1)N(Cc1ccc(F)cc1)CCS2,n,n,n,n,n,x,x,x,x
N#Cc1ccccc1S(=O)(=O)Nc1ccc2c(c1)OCCO2,n,n,n,n,n,x,x,x,x
OCCNCCCCOc1ccc(OCc2ccccc2)cc1,n,n,n,n,n,x,x,x,x
Cc1ccc2nc3sc(C(=O)N4CCCc5ccccc54)c(N)c3cc2c1,n,n,-5.7,n,n,n,0.58,n,n
Cc1c(C#N)c2ccccc2n1CC(=O)NCC1CCCO1 (stereo not given),n,n,-5.1,n,n,n,n,n,n
O=C(CNC(=O)c1ccc(Br)o1)NCc1ccc(Cl)cc1Cl,n,n,-4.8,n,n,n,n,n,n
Cc1cnc(Sc2ncccc2[N+](=O)[O-])nc1,n,n,n,n,n,x,x,x,x
CC1=C(C(=O)Nc2ccccc2C(=O)N2CCC(C)CC2)SCCO1,n,n,n,n,n,x,x,x,x
COc1cc(CNC(C)(C)CO)ccc1OCC(=O)NC(C)(C)C,n,n,n,n,n,x,x,x,x
O=C(Cn1ccc2cc(S(=O)(=O)N3CCCC3)ccc21)NCc1ccco1,n,n,-4.55,n,n,n,n,n,n
O=C(COC(=O)CC1Sc2ccccc2NC1=O)NCc1ccccc1 (stereo not given),n,n,-11,n,n,n,n,n,n
CCc1nc2ccc(C(=O)NCc3ccccc3)cc2nc1CC,n,n,-8.32,n,n,n,n,n,n
OCCNc1nc(Nc2ccc(Br)cc2)nc2ccccc12,n,n,-6.9,n,n,73%,n,n,n
COc1ccc2nc(N)sc2c1,n,n,n,n,n,x,x,x,x
COC(=O)C1CSc2[nH]c(=O)sc2C1c1ccccc1 (stereo not given),n,n,-5.7,n,n,n,n,n,n
COC(=O)[C@H](Cc1ccccc1)NC(=O)c1ccc2ccccc2n1,n,n,n,n,n,x,x,x,x
CCC/C=C1/CCCOC(C(=O)NCc2ccc(S(C)(=O)=O)cc2)(C(F)(F)F)C1 (stereo not given),n,n,n,n,n,x,x,x,x
COc1ccc(OC)c(S(=O)(=O)Nc2cc(C(=O)O)ccc2N2CC3CC(C2)c2cccc(=O)n2C3)c1 (stereo not given),n,n,n,n,n,x,x,x,x
Cc1cccc(-n2c(SCC(N)=O)nnc2-c2ccccn2)c1C,n,n,-8.27,n,n,n,n,n,n
O=C(NC1CCCN(c2ccc(C(F)(F)F)cn2)C1)c1cc(Cl)ccc1F (stereo not given),n,n,-6.6,n,n,n,n,n,n
CCOC(=O)c1c(NC(=O)OC)sc(C(=O)N(CC)CC)c1C,n,n,-4.7,n,n,n,n,n,n
COc1ccccc1NC(=O)C1CCN(S(=O)(=O)c2cccc3nonc23)CC1,n,n,n,n,n,x,x,x,x
SMILES,MrgX1 PAM,MrgX1 agonist,MrgX1 antagonist,RGS4 act,RGS4 inh,MrgX1 antag conf,HEK293 Ca flux,HEK293 Ca counter,HEK293 Ca cntr2
COC1CCN(C(=O)CC2C(=O)NCCN2CC2CCCCC2)CC1 (stereo not given),n,n,-5.31,n,n,n,n,n,n
COc1ccc(CNC(=O)OCCN2CCN(Cc3ccccc3)CCC2=O)cc1,n,n,-4.9,n,n,n,n,n,n
Cc1nc2nc(C)c(CCC(=O)N3CCOCC3)c(C)n2n1,n,n,-5.34,n,n,n,n,n,67.8
Cc1sc2nc(SCC(=O)N3CCCCC3)[nH]c(=O)c2c1C,n,n,-7.3,n,n,n,n,n,n
COc1cccc(C2C(C(=O)c3cc4cccc(OC)c4o3)=C(O)C(=O)N2c2cc(C)on2)c1OC (stereo not given),n,n,n,n,n,x,x,x,x
COc1cc(C(=O)OCCNC(=O)c2ccncc2)cc(OC)c1OC,n,n,n,n,n,x,x,x,x
CCC(CO)n1c(=S)[nH]c2cc(OC)c(OC)cc2c1=O (stereo not given),n,n,-4.6,n,n,n,n,n,n
Cc1ccc(NS(=O)(=O)c2cccc(C(=O)N3CCCCCC3)c2)cc1,n,n,-5.5,n,n,n,n,n,n
C=CCSc1nc2ccccc2n1C(=O)/C=C/c1cc(OC)c(OC)c(OC)c1,n,n,n,n,n,x,x,x,x
COc1cc(CN(C)C(C)C(=O)Nc2ccc([N+](=O)[O-])cc2Cl)ccc1OC(F)F (stereo not given),n,n,-21.3,n,n,n,n,n,n
CCOC(=O)c1ccc(-n2ncc(C(=O)OCC)c2N)cc1,n,n,n,n,n,x,x,x,x
O=C(Oc1ccc(Cl)c2cccnc12)N1CCCCC1,n,n,-5.46,n,n,n,n,n,n
C#CCOCCOCCOCCNc1nc(N2CCN(C(=O)CCCCCCCCCCNC(=O)[C@H]([C@@H](C)CC)n3cc(CCCCCN)nn3)CC2)nc(N2CCN(C(=O)CCCCCCCCCCNC(=O)[C@H](CCCCN)n3cc(CCCC(=O)O)nn3)CC2)n1,n,n,n,x,x,x,x,x,x
CCC(CC)C1=NN2C(=N)/C(=C/c3ccc(OC(=O)c4ccco4)cc3)C(=O)N=C2S1,n,n,n,n,n,x,x,x,x
CCOC(=O)C1=NNC(C(=O)c2ccc(Cl)cc2)C1c1ccccc1 (stereo not given),n,n,n,n,n,x,x,x,x
CCOC(=O)Cc1csc(NS(=O)(=O)Cc2ccccc2)n1,n,n,-12,n,n,n,n,n,n
Cc1ccccc1C(=O)NNC(=O)C1CC(=O)N(Cc2ccccc2)C1 (stereo not given),n,n,n,n,n,x,x,x,x
Cc1cccc(C)c1NC(=O)CNC(=O)C12CC3CC(CC(O)(C3)C1)C2,n,n,-4.9,n,n,n,n,n,n
CCOC(=O)C(C)Sc1nc(=O)n2ccccc2n1 (stereo not given),n,n,-5.1,n,n,n,n,n,n
